# Compounds with a hit are over-represented: about 1.5% of the library has one in this group of screens.
# NR2E3 ag-1 – inhibitors of NR2E3-RetCOR corepressor binding, primary screen, NR2E3 agonist project, biochemical, TR-FRET, GST-NR2E3, biotin-RetCOR | inhibition of corepressor binding, % at 4.78 µM | actives 0.12% (n = 320,000) | Photoreceptor-specific nuclear receptor (Homo sapiens), Q9Y5X4 | 1536-well;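 active = percent inhibition above the cutoff of mean plus 3 SD of all tested compounds, set per screening campaign, cut at about 20% in these data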;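 note: 0% = DMSO wells and 100% = biotin wells as full block of FRET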
#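 Material – GST-tagged NR2E3 plus biotinylated RetCOR corepressor · Quantity – NR2E3 fusion 1.35 nM · Times – 5 h incubation at 4 °C · Medium – pH 7.5 Tris-based buffer · Technique – TR-FRET, Eu(K)-anti-GST donor, streptavidin-D2 acceptor, ex 340, em 617/671 nm · Benchmarks – high control biotin, low control 0.6% DMSO · Format – 1536-well plates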
# GASC-1 inh – inhibitors of GASC-1 histone demethylase, primary screen, biochemical, fluorescence, DELFIA europium; AID 2099, 2009; actives 0.069% (n = 330,000); Lysine-specific demethylase 4C (Homo sapiens), Q9H3R0; inhibition, % at 2.35 µM; GST-JMJD2C(1-420) H3K9me3 demethylation;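 active = more than half of a compound's replicate wells show inhibition beyond 50%, single wells judged on their own value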;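 note: signal counts dimethyl H3K9 product captured on neutravidin plate; 0% = median of DMSO wells and 100% = 0.3 times that DMSO median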
# Target sequence (Q9H3R0 1-420 limits assumed): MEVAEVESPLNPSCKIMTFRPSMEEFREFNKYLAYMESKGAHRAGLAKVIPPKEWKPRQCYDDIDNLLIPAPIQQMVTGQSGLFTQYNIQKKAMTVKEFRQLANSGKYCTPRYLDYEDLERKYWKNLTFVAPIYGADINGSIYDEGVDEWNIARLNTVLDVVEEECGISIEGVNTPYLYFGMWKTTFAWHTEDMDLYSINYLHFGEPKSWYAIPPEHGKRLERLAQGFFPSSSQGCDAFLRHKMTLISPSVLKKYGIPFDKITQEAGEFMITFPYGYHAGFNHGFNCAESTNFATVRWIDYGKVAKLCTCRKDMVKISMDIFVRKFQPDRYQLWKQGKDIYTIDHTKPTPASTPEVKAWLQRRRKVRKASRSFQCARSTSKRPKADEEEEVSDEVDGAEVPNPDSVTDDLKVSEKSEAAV
# 697 NFkB inh – inhibitors of PMA/ionomycin-induced NF-kB reporter, 697 cells, primary screen, B-cell NF-kB inhibitor project, cell-based, luminescence, uHTS; 697 B-cell NF-kB luciferase reporter, 16 h; inhibition, % at 4 µM; actives 0.33% (n = 330,000); in the data active = inhibition above about 35%
# Jurkat NFkB inh – inhibitors of induced NF-kB luciferase reporter, primary screen, TCR NF-kB activation inhibitor project, cell-based, luminescence, uHTS; Jurkat, PMA/ionomycin-induced NF-kB luciferase reporter; inhibition, % at 4 µM; actives 0.53% (n = 330,000); in the data active = inhibition above about 50%
# GalR3 antagonist – GalR3 antagonists in HEK293 cells, primary screen, cell-based, fluorescence readout; AID 651719, 2012; actives 0.44% (n = 360,000); inhibition, % at 3 µM; HEK293 GalR3-CNG cAMP membrane potential fluorescence; galR3 body fused to GalR1 C-terminus; Galanin receptor type 3 (Homo sapiens), O60755;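 active = inhibition above the screen-wide average plus 3 SD, cut at about 13% in these data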;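 note: forskolin and galanin both at EC90 stimulate the cells; cAMP rise reported by CNG channel membrane potential dye signal; 0% = forskolin plus galanin with DMSO and 100% = forskolin alone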
# NR2E3 ag-2 – NR2E3 agonists in two-hybrid cells, primary screen, cell-based, luminescence, CHO-S, Gal4-NCOR/VP16-NR2E3. AID 602229, 2012. inhibition of corepressor binding, % at 3.98 µM. luciferase. Photoreceptor-specific nuclear receptor (Homo sapiens), Q9Y5X4. actives 0.35% (n = 360,000);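 active = inhibition above the mean of all tested compounds plus 3 SD, cut at about 70% in these data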;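 note: 0% = DMSO with NR2E3 transfected cells and 100% = cells lacking NR2E3 construct; higher means lower luciferase signal from less NR2E3 corepressor binding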
# NR2E3 ag confirm – NR2E3 agonist confirmation in cells, cell-based, luminescence, CHO-S two-hybrid; shares compounds with NR2E3 ag-2; CHO-S mammalian two-hybrid NR2E3-NCOR, luciferase luminescence; inhibition, % at 3.98 µM; actives 51% (n = 2,300);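 active = average inhibition above a cutoff equal to the mean inhibition of all tested compounds plus one SD, cut at about 70% in these data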;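 note: 0% = DMSO in NR2E3 cells and 100% = DMSO in cells lacking NR2E3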
# GAL4-VP16 luc – GAL4-VP16 reporter modulators, confirmation, counter-screen for NR2E3 agonist project, cell-based, luminescence, CHO-S, high throughput; shares compounds with NR2E3 ag-2; CHO-S GAL4-VP16 luciferase reporter; inhibition, % at 3.98 µM; actives 29% (n = 2,300); AID 624379, 2012;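 active = mean inhibition above a cutoff equal to the average over all tested compounds plus one standard deviation, cut at about 70% in these data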;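 note: luciferase from a UAS reporter driven by GAL4-VP16 transactivation; 0% = DMSO with VP16-transfected cells and 100% = DMSO with cells lacking VP16; higher means less reporter light so more repression of VP16 activity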
# An asterisk follows results filed as active; i = inactive; u = inconclusive; x = no result given.
SMILES,NR2E3 ag-1,GASC-1 inh,697 NFkB inh,Jurkat NFkB inh,GalR3 antagonist,NR2E3 ag-2,NR2E3 ag confirm,GAL4-VP16 luc
Cc1ccccc1-n1c(O)c(C(c2ccncc2)c2c(O)n(-c3ccccc3C)c(=O)[nH]c2=O)c(=O)[nH]c1=O,-2,3,-9,-10,-4,-8,x,x
CCCCC(CC)COC(=O)c1ccccc1C(=O)OCC(CC)CCCC (centres undefined),4,x,0,3,-4,-8,x,x
COC1CC(OC2CCC3(C)C(CCC4C3CCC3(C)C(C5=CC(=O)OC5)C(OC(C)=O)CC43O)C2)OC(C)C1OC1OC(COC2OC(CO)C(O)C(O)C2O)C(O)C(O)C1O (centres undefined),2,8,x,x,x,x,x,x
Cc1cnc(NC(=O)CN2CCCCC2)s1,3,7,-17,1,-11,-28,x,x
COc1ccc(-c2cc(=NCCC(=O)O)c3cc(C)ccc3o2)cc1,x,-7,x,x,-6,-112,x,x
CCC(C)C(NC(=O)CCCNC(=O)CCC(=O)OC1O[C@H]2OC3(C)CC[C@H]4[C@H](C)CCC(C1C)C24OO3)C(=O)O (some centres undefined),2,-6,14,7,-4,95*,94*,71*
CN1C(=O)NC(=O)C2(CCCC2)C1=O,x,x,x,x,-5,-14,x,x
CC(=NNC(=S)N1CC2CCC(CC2)C1)c1nccs1,x,x,x,x,-3,96*,100*,85*
COc1ccc(NC(=O)N2C[C@@H]3C[C@@H](C2)c2cccc(=O)n2C3)c(OC)c1,-1,u,5,18,-2,11,x,x
CC(=O)OC1C(=O)OCC23CCC4(C)OC4C2OC2CC(OC(=O)C=CC=CC(=O)OCCC1C)C3(C)C21CO1 (centres undefined),x,x,x,x,-1,102*,99*,99*
O=C1C2CC(CN3CCCCC23)C2CCCCN12 (centres undefined),x,x,x,x,-3,-1,x,x
O=[N+]([O-])/C=C1/NCCN1Cc1ccc(Cl)nc1,-2,4,16,1,-6,-22,x,x
O=C(NCCN1CCC2(CC1)C(=O)NCN2c1ccccc1)c1cc(C(F)(F)F)ccc1C(F)(F)F,x,x,x,x,-5,x,x,x
CC(=O)OC1(C)CC(C)C(=O)C(C(O)CC2CC(=O)NC(=O)C2)C1 (centres undefined),x,x,x,x,-5,105*,99*,99*
CCC(C)NC(=O)CCC(=O)OC1O[C@H]2OC3(C)CC[C@H]4[C@H](C)CCC(C1C)C24OO3 (some centres undefined),x,-1,x,x,-11,103*,97*,75*
CC[C@@H](O)C[C@H]1CCC[C@@]2(C[C@@H]3OC(=O)/C=C/[C@@](C)(O)[C@@H](O)[C@H](C)[C@@H](O)[C@H](OC4CCC(N(C)C)C(C)O4)[C@@H](O)[C@](C)(O)CCCCC/C=C/[C@@H]4CC(C)(C)O[C@@]4(O)C[C@H](O2)[C@H]3C)O1 (some centres undefined),x,x,x,x,7,89*,97*,87*
COc1ccc(CC2NCC(O)C2OC(C)=O)cc1 (centres undefined),x,x,x,x,-3,105*,99*,99*
CC(=O)O[C@@]12CO[C@@H]1C[C@H](O)[C@@]1(C)C(=O)[C@H](O)C3=C(C)[C@@H](O)C[C@@](O)([C@@H](OC(=O)c4ccccc4)C12)C3(C)C (some centres undefined),2,3,11,31,-2,-52,x,x
